Source: ChEMBL document CHEMBL1152597, “Push-pull benzothiazole derivatives as probes for detecting beta-amyloid plaques in Alzheimer's brains” (Bioorg Med Chem, 2009)
Active and inactive are the calls of the source. The rule behind the calls is not given here.

Columns and labels:
[1] = target: Amyloid-beta precursor protein (Homo sapiens) (UniProt P05067); test: Binding affinity to beta-amyloid plaques in Alzheimer's disease patient temporal cortex by immunohistochemical staining; type: tissue-based
Sequence of Amyloid-beta precursor protein (Homo sapiens) (P05067 whole entry): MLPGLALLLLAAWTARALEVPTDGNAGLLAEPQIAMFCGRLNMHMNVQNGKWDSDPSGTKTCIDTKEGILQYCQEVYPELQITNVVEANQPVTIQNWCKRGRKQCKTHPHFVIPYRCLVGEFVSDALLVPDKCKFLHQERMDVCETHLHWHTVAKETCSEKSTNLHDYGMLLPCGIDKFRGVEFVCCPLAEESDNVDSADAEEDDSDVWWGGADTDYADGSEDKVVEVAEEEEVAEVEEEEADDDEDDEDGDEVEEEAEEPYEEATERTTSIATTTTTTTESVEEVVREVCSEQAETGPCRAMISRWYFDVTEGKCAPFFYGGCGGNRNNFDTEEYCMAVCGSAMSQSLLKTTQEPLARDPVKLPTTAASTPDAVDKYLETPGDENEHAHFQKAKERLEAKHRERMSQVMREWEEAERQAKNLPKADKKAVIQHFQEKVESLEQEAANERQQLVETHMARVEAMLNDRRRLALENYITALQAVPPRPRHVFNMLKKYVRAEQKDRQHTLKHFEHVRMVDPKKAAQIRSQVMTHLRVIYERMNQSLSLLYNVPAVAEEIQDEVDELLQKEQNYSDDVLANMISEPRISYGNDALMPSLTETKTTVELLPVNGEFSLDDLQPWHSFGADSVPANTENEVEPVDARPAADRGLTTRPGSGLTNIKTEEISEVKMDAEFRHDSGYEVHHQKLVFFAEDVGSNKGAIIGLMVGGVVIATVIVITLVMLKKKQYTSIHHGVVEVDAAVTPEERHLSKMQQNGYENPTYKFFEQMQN
In short: (§1)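 Probe staining was done on 5 µm sections of temporal cortex from AD brain and from adult normal brain, read by fluorescence microscopy. Serial sections were immunostained with anti-Aβ antibodies to compare the plaque staining pattern.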

[2] = target: Amyloid-beta precursor protein (Homo sapiens) (UniProt P05067); test: Binding affinity to beta-amyloid plaques in normal patient brain section by immunohistochemical staining; in short: as §1
Mus musculus [3] = species: Mus musculus; test: Binding affinity to beta-amyloid plaques in wild type mouse assessed as accumulation in brain by thioflavin S staining; type: tissue-based
In short: (§2)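 Tg2576 (female, 27-month-old) and wild-type (female, 27-month-old) mouse brains were cut into 10 µm serial sections. Sections were incubated 10 min with probe in 50% EtOH, washed twice for 1 min in 50% EtOH and examined by fluorescence microscopy. Serial sections were counterstained with thioflavin S to confirm plaques.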

Mus musculus [4] = species: Mus musculus; test: Binding affinity to beta-amyloid plaques in Alzheimer's disease Tg2576 mouse brain by thioflavin S staining; type: tissue-based; in short: as §2
[5] = Inhibition of amyloid beta (1-42) aggregation by thioflavin T competition binding experiment

Structure (SMILES)	Activity [1]	Activity [2]	Activity (Mus musculus [3])	Activity (Mus musculus [4])	IC50 [5]
CN(C)c1ccc2nc(C=C(C#N)C#N)sc2c1	Active	inactive	inactive	Active	0.12 µM
CN(C)c1ccc2nc(/C=C/c3ccc(C=C(C#N)C#N)cc3)sc2c1	Active	inactive	inactive	Active	0.11 µM
[11CH3]Nc1ccc(-c2nc3ccc(O)cc3s2)cc1 [PITTSBURGH COMPOUND B]	–	–	–	–	0.67 µM
